In data set [1] the target is Beta-secretase 1 (Homo sapiens, UniProt P56817). Description: Inhibition of BACE1 in human H4 cells expressing APP751 Swedish mutant assessed as inhibition of amyloid beta 40 or amyloid beta 42 production incubated for 19 hrs by microplate reader analysis. It is filed as cell-based.
The nature of data set [2]: Metabolic stability in rat liver microsomes assessed as parent compound remaining at 0.5 uM after 10 mins. It is filed as ADME. The following applies: read-out: Stability.
The nature of data set [3]: Metabolic stability in mouse liver microsomes assessed as parent compound remaining at 0.5 uM after 10 mins. It is filed as ADME. Conditions: read-out: Stability. In general terms: Liver microsomes are a subcellular fraction often used to study metabolism.
The nature of data set [4]: Metabolic stability in human liver microsomes assessed as parent compound remaining at 0.5 uM after 10 mins. It is filed as ADME. Conditions: read-out: Stability.
In data set [5] the test system is Salmonella typhimurium. Description: Mutagenicity in Salmonella typhimurium by Ames test. It is filed as toxicity, organism-based. Conditions: salmonella enterica subsp. enterica serovar typhimurium. (The Ames test uses bacterial strains that need an amino acid and regain growth without it when mutated back.)
Data set [6] is described as follows: Plasma protein binding in rat at 1 to 10 mg/kg, po measured at 5 hrs post dose. It is filed as ADME, organism-based. The following applies: read-out: PPB (converted).
Data set [7] in a line: Drug level in rat brain at 10 mg/kg, po after 5 hrs. It is filed as ADME, organism-based. The following applies: read-out: Drug uptake. In outline: (§1)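 Female rats given a single oral dose in PEG-400/EtOH/Tween 80 (84:15:1). Plasma and brain were collected 5 h postdose, 5 rats per dose, to measure drug exposure and brain Aβ levels. Values are means (n = 5) with SD.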
Data set [8] relates to Plasma. In words: Drug metabolism in mouse plasma assessed as (4S,6S)-4-(5-amino-2,3-difluorophenyl)-6-(3,5-dimethylisoxazol-4-yl)-4-methyl-5,6-dihydro-4H-1,3-thiazin-2-amine formation at 10 mg/kg, po after 3 hrs. It is filed as ADME, organism-based. Conditions: in vivo.
For data set [9], the target named is Cytochrome P450 2C9 (Homo sapiens, UniProt P11712). Description: Inhibition of CYP2C9 (unknown origin) expressed in baculovirus infected insect cells using MFC as susbtrate incubated for 45 mins by plate reader analysis in presence of NADP+. It is filed as ADME.
Data set [10] deals with Rattus norvegicus. In words: Antialzheimer activity in po dosed rat assessed as reduction in amyloid beta (1 to 42) level in brain measured at 5 hrs post dose by ELISA. It is filed as functional, organism-based. The gist of the method: as §1
(In general: In an ELISA, binding on a coated surface is turned into a signal by an enzyme label.)

Data set [11] in a line: Plasma concentration in rat at 10 mg/kg, po after 5 hrs. It is filed as ADME, organism-based. In outline:
as §1

For data set [12], the target named is T1, Cytochrome P450 3A4 (Homo sapiens, UniProt P08684). In words: Inhibition of CYP3A4 (unknown origin) expressed in baculovirus infected insect cells using BFC as susbtrate incubated for 45 mins by plate reader analysis in presence of NADP+. It is filed as ADME.
Data set [13] can be described thus: Plasma concentration in rat at 1 mg/kg, po after 5 hrs. It is filed as ADME, organism-based. The gist of the method:
as §1

Data set [14] is described as follows: Drug level in rat brain at 3 mg/kg, po after 5 hrs. It is filed as ADME, organism-based. Conditions: read-out: Drug uptake. In outline:
as §1

The test system of data set [15] is Plasma. Description: Free plasma concentration in rat at 1 to 10 mg/kg, po measured at 5 hrs post dose. It is filed as ADME, organism-based. Conditions: in vivo.
Data set [16] in a line: Drug level in rat brain at 1 mg/kg, po after 5 hrs. The following applies: read-out: Drug uptake. It is filed as ADME, organism-based. In outline:
as §1

A short description of data set [17]: Ratio of drug level in rat brain to plasma at 3 mg/kg, po after 5 hrs. It is filed as ADME, organism-based. The following applies: read-out: BPR. The gist of the method:
as §1

Data set [18] addresses T2, Cytochrome P450 1A2 (Homo sapiens, UniProt P05177).
T2 sequence (P05177 whole entry): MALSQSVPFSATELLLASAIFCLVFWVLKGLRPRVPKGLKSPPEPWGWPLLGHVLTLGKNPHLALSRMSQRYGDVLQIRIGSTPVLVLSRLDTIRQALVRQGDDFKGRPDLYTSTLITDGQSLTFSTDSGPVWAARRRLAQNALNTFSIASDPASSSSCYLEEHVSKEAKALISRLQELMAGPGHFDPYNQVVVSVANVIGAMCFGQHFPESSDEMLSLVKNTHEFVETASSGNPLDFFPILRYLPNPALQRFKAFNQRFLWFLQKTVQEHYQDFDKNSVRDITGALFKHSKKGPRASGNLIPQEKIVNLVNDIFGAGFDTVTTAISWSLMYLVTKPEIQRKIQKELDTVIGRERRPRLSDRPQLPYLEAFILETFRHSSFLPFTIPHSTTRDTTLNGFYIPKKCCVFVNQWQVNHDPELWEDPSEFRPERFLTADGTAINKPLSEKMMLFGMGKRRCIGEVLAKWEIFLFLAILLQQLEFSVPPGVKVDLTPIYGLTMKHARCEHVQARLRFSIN
In words: Inhibition of CYP1A2 (unknown origin) expressed in baculovirus infected insect cells using CEC as susbtrate incubated for 45 mins by plate reader analysis in presence of NADP+. It is filed as ADME.

Data set [19] relates to Mus musculus. In words: Antialzheimer activity in mouse assessed as reduction in amyloid beta 42 level in brain at 10 mg/kg, po by ELISA relative to control. It is filed as functional.
Data set [20] in a line: Ratio of drug level in rat brain to plasma at 10 mg/kg, po after 5 hrs. It is filed as ADME, organism-based. The following applies: read-out: BPR. The gist of the method: as §1
The test system of data set [21] is Rattus norvegicus. Description: Antialzheimer activity in rat assessed as total plasma concentration required for reduction in amyloid beta (1 to 42) level in brain at 1 to 10 mg/kg, po measured at 5 hrs post dose. It is filed as functional, organism-based.
Data set [22] deals with Cytochrome P450 2D6 (Homo sapiens, UniProt P10635). Description: Inhibition of CYP2D6 (unknown origin) expressed in baculovirus infected insect cells using AMMC as susbtrate incubated for 45 mins by plate reader analysis in presence of NADP+. It is filed as ADME.
Data set [23] has as its system Rattus norvegicus. In words: Antialzheimer activity in rat assessed as free drug concentration in plasma required for reduction in amyloid beta (1 to 42) level in brain at 1 to 10 mg/kg, po measured at 5 hrs post dose. It is filed as functional, organism-based.
Data set [24] deals with Rattus norvegicus. In words: Antialzheimer activity in po dosed rat assessed as reduction in total amyloid beta level in brain measured at 5 hrs post dose by ELISA. It is filed as functional, organism-based. The gist of the method:
as §1

Data set [25] in a line: Plasma concentration in rat at 3 mg/kg, po after 5 hrs. It is filed as ADME, organism-based. In outline:
as §1

Data set [26] addresses Cytochrome P450 2C19 (Homo sapiens, UniProt P33261). Description: Inhibition of CYP2C19 (unknown origin) expressed in baculovirus infected insect cells using CEC as susbtrate incubated for 45 mins by plate reader analysis in presence of NADP+. It is filed as ADME.
A short description of data set [27]: Ratio of drug level in rat brain to plasma at 1 mg/kg, po after 5 hrs. It is filed as ADME, organism-based. The following applies: read-out: BPR. The gist of the method:
as §1

For data set [28], the target named is T1, Cytochrome P450 3A4. Description: Inhibition of CYP3A4 (unknown origin) expressed in baculovirus infected insect cells using benzyloxyresorufin as susbtrate incubated for 45 mins by plate reader analysis in presence of NADP+. It is filed as ADME.
Data set [29] concerns the target T3, Cytochrome P450 2C8 (Homo sapiens, UniProt P10632).
T3 sequence (P10632 whole entry): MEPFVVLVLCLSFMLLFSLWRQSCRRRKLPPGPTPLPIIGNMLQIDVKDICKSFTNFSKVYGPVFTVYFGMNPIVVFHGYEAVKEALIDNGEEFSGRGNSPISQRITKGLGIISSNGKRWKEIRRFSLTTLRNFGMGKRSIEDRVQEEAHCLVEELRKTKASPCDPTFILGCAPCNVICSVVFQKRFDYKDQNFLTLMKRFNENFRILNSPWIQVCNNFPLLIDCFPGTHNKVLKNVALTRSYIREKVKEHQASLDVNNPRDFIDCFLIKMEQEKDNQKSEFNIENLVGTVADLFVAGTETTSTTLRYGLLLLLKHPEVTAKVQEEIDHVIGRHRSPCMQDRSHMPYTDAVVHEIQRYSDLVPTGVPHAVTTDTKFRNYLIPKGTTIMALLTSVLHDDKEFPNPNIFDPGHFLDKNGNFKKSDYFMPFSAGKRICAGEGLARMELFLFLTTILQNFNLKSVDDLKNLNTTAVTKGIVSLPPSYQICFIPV
In words: Inhibition of CYP2C8 (unknown origin). It is filed as ADME.

The subject of data set [30] is Rattus norvegicus. In words: Antialzheimer activity in po dosed rat assessed as reduction in amyloid beta (1 to 40) level in brain measured at 5 hrs post dose by ELISA. It is filed as functional, organism-based. In outline:
as §1

Data set [31] relates to Rattus norvegicus. In words: Antialzheimer activity in rat assessed as reduction in amyloid beta level in brain at 30 mg/kg, po measured at 5 hrs post dose by ELISA. It is filed as functional, organism-based.

Activity calls are given as the source filed them. The calls are words filed in the database; no cut-off is given here.

Chain of Beta-secretase 1 (P56817 whole entry): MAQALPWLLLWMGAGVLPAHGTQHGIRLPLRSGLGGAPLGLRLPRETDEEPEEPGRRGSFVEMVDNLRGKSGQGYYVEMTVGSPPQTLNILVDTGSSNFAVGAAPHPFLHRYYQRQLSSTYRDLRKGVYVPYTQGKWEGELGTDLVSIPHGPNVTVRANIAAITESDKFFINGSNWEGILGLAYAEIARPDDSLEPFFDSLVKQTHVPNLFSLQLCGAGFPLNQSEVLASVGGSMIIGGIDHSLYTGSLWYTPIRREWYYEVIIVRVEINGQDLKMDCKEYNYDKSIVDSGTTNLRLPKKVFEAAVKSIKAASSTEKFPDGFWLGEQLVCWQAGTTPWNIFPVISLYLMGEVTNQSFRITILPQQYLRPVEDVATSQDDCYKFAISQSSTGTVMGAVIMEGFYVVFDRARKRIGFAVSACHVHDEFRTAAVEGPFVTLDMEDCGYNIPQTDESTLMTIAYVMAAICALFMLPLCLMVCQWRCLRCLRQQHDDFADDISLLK
T1 sequence (P08684 whole entry): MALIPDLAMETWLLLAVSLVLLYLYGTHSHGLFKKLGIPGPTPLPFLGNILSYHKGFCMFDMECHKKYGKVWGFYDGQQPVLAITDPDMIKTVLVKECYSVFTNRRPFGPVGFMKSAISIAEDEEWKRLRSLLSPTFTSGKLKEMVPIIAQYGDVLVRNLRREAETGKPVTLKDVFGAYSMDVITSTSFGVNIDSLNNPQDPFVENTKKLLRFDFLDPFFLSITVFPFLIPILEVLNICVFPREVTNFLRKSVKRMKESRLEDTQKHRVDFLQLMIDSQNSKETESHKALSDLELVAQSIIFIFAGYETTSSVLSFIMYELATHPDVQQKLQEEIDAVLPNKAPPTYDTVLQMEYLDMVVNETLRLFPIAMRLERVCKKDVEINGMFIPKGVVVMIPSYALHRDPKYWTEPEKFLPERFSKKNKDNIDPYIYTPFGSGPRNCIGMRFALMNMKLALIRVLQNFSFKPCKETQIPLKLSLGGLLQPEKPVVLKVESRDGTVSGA
Chain of Cytochrome P450 2D6 (P10635 whole entry): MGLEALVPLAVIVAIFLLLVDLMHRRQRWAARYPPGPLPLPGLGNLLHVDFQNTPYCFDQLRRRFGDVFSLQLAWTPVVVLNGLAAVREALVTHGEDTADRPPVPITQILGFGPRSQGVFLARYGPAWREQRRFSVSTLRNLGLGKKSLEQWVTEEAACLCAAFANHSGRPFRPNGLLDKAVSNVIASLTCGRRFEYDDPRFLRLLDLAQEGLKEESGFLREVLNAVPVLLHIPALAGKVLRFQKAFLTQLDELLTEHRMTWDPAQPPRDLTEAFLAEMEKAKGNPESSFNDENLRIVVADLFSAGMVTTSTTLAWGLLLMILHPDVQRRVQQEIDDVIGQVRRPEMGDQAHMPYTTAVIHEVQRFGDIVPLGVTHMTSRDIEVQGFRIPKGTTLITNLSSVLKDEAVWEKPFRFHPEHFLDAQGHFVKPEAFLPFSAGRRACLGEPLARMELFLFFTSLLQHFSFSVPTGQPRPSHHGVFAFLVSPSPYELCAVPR
Chain of Cytochrome P450 2C9 (P11712 whole entry): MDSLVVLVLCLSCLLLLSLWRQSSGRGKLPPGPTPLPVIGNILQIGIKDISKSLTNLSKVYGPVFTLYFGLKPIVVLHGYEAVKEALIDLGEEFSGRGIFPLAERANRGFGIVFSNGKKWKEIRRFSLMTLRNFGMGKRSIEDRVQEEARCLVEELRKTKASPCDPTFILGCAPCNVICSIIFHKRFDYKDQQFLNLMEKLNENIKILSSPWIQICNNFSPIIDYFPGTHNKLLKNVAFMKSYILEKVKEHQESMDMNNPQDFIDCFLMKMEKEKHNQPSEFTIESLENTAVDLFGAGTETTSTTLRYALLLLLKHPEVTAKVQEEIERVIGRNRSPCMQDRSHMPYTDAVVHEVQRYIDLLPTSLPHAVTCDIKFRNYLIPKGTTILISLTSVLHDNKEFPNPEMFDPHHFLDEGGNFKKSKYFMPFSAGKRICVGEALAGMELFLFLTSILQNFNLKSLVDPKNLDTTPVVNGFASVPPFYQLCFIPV
Chain of Cytochrome P450 2C19 (P33261 whole entry): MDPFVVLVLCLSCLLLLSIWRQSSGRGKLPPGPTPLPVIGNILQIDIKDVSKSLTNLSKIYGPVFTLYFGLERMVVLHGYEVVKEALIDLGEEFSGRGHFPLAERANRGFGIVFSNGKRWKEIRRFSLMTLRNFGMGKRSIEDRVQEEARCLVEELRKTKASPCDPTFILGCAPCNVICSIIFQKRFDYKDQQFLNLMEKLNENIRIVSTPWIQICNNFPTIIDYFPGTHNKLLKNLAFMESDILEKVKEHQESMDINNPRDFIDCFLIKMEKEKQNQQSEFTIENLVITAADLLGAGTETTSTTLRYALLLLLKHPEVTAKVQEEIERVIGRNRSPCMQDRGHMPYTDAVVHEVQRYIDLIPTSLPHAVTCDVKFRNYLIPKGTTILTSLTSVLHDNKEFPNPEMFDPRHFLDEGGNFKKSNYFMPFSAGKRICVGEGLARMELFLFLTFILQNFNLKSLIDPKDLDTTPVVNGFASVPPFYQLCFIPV

For the compound `Cc1oncc1[C@]1(C)C[C@@H](c2cc(-c3cncnc3)c(F)cc2F)N=C(N)S1` (racemic), the IC50 (commonly the concentration that gives 50% inhibition) in data set [1] came to 180 nM.
Same read-out and setting: to `Cc1noc(C)c1[C@@H]1C[C@@H](c2cc(-c3cncnc3)c(F)cc2F)N=C(N)S1` belongs 70 nM; to `COc1ccc([C@@H]2C[C@@H](c3cccc(-c4cncnc4)c3)N=C(N)S2)cc1OC`, 1100 nM; to `COc1ccc([C@@H]2C[C@@H](c3cc(-c4cncnc4)c(F)cc3F)N=C(N)S2)cc1OC`, 290 nM.
On the same count and under the same terms, the value for `Cc1noc(C)c1[C@@H]1C[C@@H](c2cc(NC(=O)c3ccc(Cl)cn3)ccc2F)N=C(N)S1` was 5 nM.
In the case of `Cc1noc(C)c1[C@@H]1C[C@@](C)(c2cc(F)cc(NC(=O)c3ccc(Cl)cn3)c2)N=C(N)S1`, the results for the remaining at 10 min, 0.5 µM in [2], in data set [3] and in data set [4] were 26%, 13% and 39%, respectively. For the same compound, the IC50 in [1] is 2.3 nM.
In the case of `Cc1noc(C)c1[C@@H]1C[C@@](C)(c2cc(N)cc(F)c2F)N=C(N)S1`, the Activity entry in [5] is listed as “Non-toxic”. The fraction unbound at 5 h in [6] is 0.05.
Take `COc1cnc(C(=O)Nc2cc(F)c(F)c([C@]3(C)C[C@@H](c4c(C)noc4C)SC(N)=N3)c2)cn1`: the remaining at 10 min, 0.5 µM is 69% in data set [2], 74% in data set [3] and 81% in [4]. The IC50 in [1] was 0.9 nM; in [9], greater than 20000 nM; in [12] it was greater than 20000 nM; in data set [18], greater than 20000 nM; in data set [22] it was greater than 20000 nM; in data set [26], greater than 20000 nM. Also, the half-maximal inhibitory concentration (IC50) in [28] was greater than 20000 nM; in data set [29], 5000 nM. The concentration at 5 h in data set [7] was found to be 420 nM; in data set [11], 1500 nM; in data set [13] it was 150 nM; in [14], 160 nM; in data set [16], 67 nM; in [25], 360 nM. For the same compound, the Drug metabolism result in data set [8] is “metabolite_detected”. Also, the inhibition result in data set [10], in [24] and in data set [30] was “Dose-dependent effect” each time. Also, in data set [15], the “Cp(f)” value stood at 13 nM. For the same compound, the Kp at 5 h in data set [17] is 0.46; in [20] it was 0.3; in data set [27], 0.44. For the same compound, the inhibition in vivo (commonly the percentage by which the read-out fell short of the control) at 10 mg/kg in data set [19] is 85%. For the same compound, the concentration for a half-maximal effect (EC50) (commonly the midpoint of the concentration-response curve) in data set [21] amounted to 260 nM; in [23], 13 nM.
With `Cc1noc(C)c1[C@@H]1C[C@@](C)(c2cc(NC(=O)c3ccc(Cl)cn3)cc(F)c2F)N=C(N)S1`, the remaining at 10 min, 0.5 µM was 63% in data set [2], 58% in [3] and 87% in [4]. Moreover, the IC50 in [1] stood at 0.7 nM.
For `Cc1noc(C)c1[C@@H]1C[C@@](C)(c2cccc(NC(=O)c3ccc(Cl)cn3)c2F)N=C(N)S1`, in that order: 43%, 38%, 38% and 160 nM.
Turning to `Cc1noc(C)c1[C@]1(C)C[C@@H](c2cc(-c3cncnc3)c(F)cc2F)N=C(N)S1` (relative stereo), the IC50 in [1] amounted to 3700 nM.
Regarding `Cc1noc(C)c1[C@@H]1C[C@@](C)(c2cc(NC(=O)c3ccc(Cl)cn3)c(F)cc2F)N=C(N)S1`, the remaining at 10 min, 0.5 µM in data set [2] came out at 76%; in [3], 75%; in data set [4], 78%. Also, the IC50 in data set [1] amounted to 31 nM.
For the compound `Cc1noc(C)c1[C@@H]1C[C@@](C)(c2cc(-c3cncnc3)c(F)cc2F)N=C(N)S1`, the remaining at 10 min, 0.5 µM in data set [2] is 49%; in [3], 48%; in [4], 23%. The inhibition entry in data set [31] was “Active”.

These data come from ChEMBL document CHEMBL3804782, “Targeting the BACE1 Active Site Flap Leads to a Potent Inhibitor That Elicits Robust Brain Aβ Reduction in Rodents” (ACS Med Chem Lett, 2016).
